Test [1] deals with Shigella flexneri. The test is described as follows: The relative ability of compound to promote the growth of Shigella flexneri SA 240, a strain lacking the ability to synthesize siderophores was measured as zone stimulation at concentration of 5 mM; NA=No activity. It is filed as functional, organism-based. The gist of the method: (§1)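 SA240 (S. flexneri 2a SA100 iucD::Tn5, a siderophore-synthesis mutant) was grown overnight in Luria broth, then seeded at 10^3/mL into Luria agar with the iron chelator EDDA (250 µg/mL). Compounds were made as 10 mM water stocks and diluted in water to the test levels. Sterile disks holding 10 µL were laid on the agar and incubated 18 h at 37 °C. Diameters of the growth-stimulation zones were measured.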

For test [2], the system named is Shigella flexneri. The test is described as follows: The relative ability of compound to promote the growth of Shigella flexneri SA 240, a strain lacking the ability to synthesize siderophores was measured as zone stimulation at concentration of 100 uM. It is filed as functional. The gist of the method: as §1
Test [3] deals with Shigella flexneri. The test is described as follows: The relative ability of compound to promote the growth of Shigella flexneri SA 240, a strain lacking the ability to synthesize siderophores was measured as zone stimulation at concentration of 1 mM. The test is classed as functional. The method in brief: as §1
Test [4] has as its system Shigella flexneri. The test is described as follows: The relative ability of compound to promote the growth of Shigella flexneri SA 240, a strain lacking the ability to synthesize siderophores was measured as zone stimulation at concentration of 500 uM. The test is classed as functional. The method in brief: as §1
The subject of test [5] is Shigella flexneri. Put plainly: The relative ability of compound to promote the growth of Shigella flexneri SA 240, a strain lacking the ability to synthesize siderophores was measured as zone stimulation at concentration of 5 mM. The test is classed as functional. The method in brief: as §1
Test [6] deals with Shigella flexneri. The test is described as follows: The relative ability of compound to promote the growth of Shigella flexneri SA 240, a strain lacking the ability to synthesize siderophores was measured as zone stimulation at concentration of 50 uM; NA=No activity. The test is classed as functional, organism-based. The method in brief: as §1
The test system of test [7] is Shigella flexneri. Put plainly: The relative ability of compound to promote the growth of Shigella flexneri SA 240, a strain lacking the ability to synthesize siderophores was measured as zone stimulation at concentration of 100 uM; NA=No activity. The test is classed as functional, organism-based. The method in brief:
as §1

Activity calls are given as the source filed them. No cut-off for these calls is given here.

On to `CC(=O)N(O)CCC[C@H](NC(=O)[C@H](CCCN(O)C(C)=O)NC(=O)[C@@H](N)CCCN(O)C(C)=O)C(=O)N[C@H](CO)C(=O)N[C@H](CC(=O)O)C(=O)O`, for which the Zone of stimulation entry in the test with Shigella flexneri [1] is “inactive”.
In the case of `CC(=O)N(O)CCC[C@H](NC(=O)[C@H](CCCN(O)C(C)=O)NC(=O)[C@@H](N)CCCN(O)C(C)=O)C(=O)O`, the Zone of stimulation came out at 13 mm with Shigella flexneri [2], 37 mm in the test on Shigella flexneri [3], 30 mm in the test with Shigella flexneri [4] and 40 mm in the test on Shigella flexneri [5]. Besides, in the test on Shigella flexneri [6], the Zone of stimulation result was “inactive”.
On to `CC(=O)N(O)CCC[C@H](NC(=O)[C@H](CCCN(O)C(C)=O)NC(=O)[C@@H](N)CCCN(O)C(C)=O)C(=O)N[C@H](CO)C(=O)O`, for which, in the test with Shigella flexneri [7], the Zone of stimulation result is “inactive”. Also, the Zone of stimulation in the test with Shigella flexneri [3] stood at 12 mm; in the test with Shigella flexneri [4], 12 mm; in the test with Shigella flexneri [5] it was 18 mm.
Regarding `CC(=O)N(O)CCC[C@H](N)C(=O)O`, the Zone of stimulation entry in the test on Shigella flexneri [1] is “inactive”.
For `CC(=O)N(O)CCC[C@H](NC(=O)[C@H](CCCN(O)C(C)=O)NC(=O)[C@@H](N)CCCN(O)C(C)=O)C(=O)N[C@@H](C(=O)O)c1ccccc1`, the Zone of stimulation with Shigella flexneri [2] is 17 mm; in the test with Shigella flexneri [3] it was 41 mm; in the test with Shigella flexneri [4], 28 mm; in the test on Shigella flexneri [5] it was 45 mm. The Zone of stimulation result with Shigella flexneri [6] was “inactive”.
Regarding `CC(=O)N(O)CCC[C@H](NC(=O)[C@H](CCCN(O)C(C)=O)NC(=O)[C@@H](N)CCCN(O)C(C)=O)C(=O)N[C@@H](C(=O)O)c1ccc(O)cc1`, the Zone of stimulation is 15 mm in the test on Shigella flexneri [2], 40 mm with Shigella flexneri [3], 25 mm with Shigella flexneri [4] and 45 mm in the test with Shigella flexneri [5]. Further, the Zone of stimulation result in the test with Shigella flexneri [6] was “inactive”.

For the origin of these results see ChEMBL document CHEMBL1125901, “Synthesis and siderophore activity of albomycin-like peptides derived from N5-acetyl-N5-hydroxy-L-ornithine” (1991).
